Measured values reported in PMC9401513 (Clinical Cancer Research, 2021).
Entries after “also recorded” stand apart in the source; their conditions may differ.

Assays:
[1] = tested on: patients with advanced solid tumors; test: Adverse events graded by NCI-CTCAE v4.03 in phase I patients; format: in vivo, human
Outline: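 Test compound was given by IV infusion over about 60 min every 3 weeks in sequential dose-escalation cohorts to adults with advanced solid tumors (ECOG 0–1). Adverse events were graded by NCI-CTCAE v4.03 over all cycles and tabulated as treatment-related by dose level. G-CSF was permitted after cycle 1. Antiemetics and corticosteroids were given at the physician's discretion.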

[2] = tested on: patients with advanced solid tumors; test: Dose-limiting toxicity, MTD and RP2D determination; format: in vivo, human
Outline: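 Dose escalation followed the modified toxicity probability interval method. Target DLT rate was 25%, with an acceptable interval of 20–30%, a beta(0.75, 0.65) prior and a 0.975 exclusion threshold. DLTs were treatment-related events in cycle 1, monitored over 28 days: grade 4 neutropenia >7 days, grade ≥3 nonhematologic nonhepatic toxicity, or >2-week cycle delay. MTD was the highest dose with DLT rate <0.30 in ≥9 evaluable patients. Dosing was IV every 3 weeks (0.2–3.7 mg/kg) or every 2 weeks (2.1, 2.8, 3.2 mg/kg).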

[3] = Clinical pharmacokinetics; format: in vivo, human; details: for systemic exposure (AUCtau, Cmax) versus dose: 0.2 to 3.7 mg/kg every 3 weeks dose levels of PF-06647020; for Cmax: ADC, Cycle 1 single dose, geometric mean (geometric % CV)
CYP3A4 = CYP3A4 (Homo sapiens, UniProt P08684); test: Drug-drug interaction substudy with multiple-dose fluconazole; format: in vivo; details: PF-06647020 co-administered with multiple-dose fluconazole, 11 patients
CYP3A4, sequence (P08684 whole entry): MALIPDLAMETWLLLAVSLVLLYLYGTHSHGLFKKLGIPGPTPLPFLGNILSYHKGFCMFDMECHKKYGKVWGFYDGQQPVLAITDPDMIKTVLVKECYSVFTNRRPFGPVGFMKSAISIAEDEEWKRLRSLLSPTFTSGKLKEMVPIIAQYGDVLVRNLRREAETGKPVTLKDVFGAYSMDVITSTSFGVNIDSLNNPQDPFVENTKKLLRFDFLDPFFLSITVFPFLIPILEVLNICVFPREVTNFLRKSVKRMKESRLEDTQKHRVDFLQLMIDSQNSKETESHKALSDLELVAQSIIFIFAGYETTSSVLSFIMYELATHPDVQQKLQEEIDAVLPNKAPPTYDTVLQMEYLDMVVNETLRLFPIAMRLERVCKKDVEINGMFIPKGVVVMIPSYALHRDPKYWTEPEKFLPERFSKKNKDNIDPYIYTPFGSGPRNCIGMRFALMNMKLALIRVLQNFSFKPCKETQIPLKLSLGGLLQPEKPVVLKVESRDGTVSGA
Outline: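 Single-dose test ADC was given alone in cycle 1 (reference) and co-administered with multiple-dose fluconazole in cycle 2 (test). Unconjugated payload exposure was measured as dose-normalized AUCinf and Cmax from noncompartmental analysis. Results were expressed as ratios of adjusted geometric means with 90% confidence intervals.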

[4] = 0.2 mg/kg every 3 weeks, all cycles, 2 evaluable pts
[5] = 0.5 mg/kg every 3 weeks, all cycles, 2 evaluable pts
[6] = 1.25 mg/kg every 3 weeks, all cycles, 2 evaluable pts
[7] = 2.1 mg/kg every 3 weeks, all cycles, 4 evaluable pts
[8] = 2.8 mg/kg every 3 weeks, all cycles, 96 evaluable pts
[9] = 3.7 mg/kg every 3 weeks, all cycles, 6 evaluable pts
[10] = every 3 weeks, all cycles, N = 112

B1: cofetuzumab pelidotin (conjugate, chains of the INN, looked up)
VH: QVQLVQSGPEVKKPGASVKVSCKASGYTFTDYAVHWVRQAPGKRLEWIGVISTYNDYTYNNQDFKGRVTMTRDTSASTAYMELSRLRSEDTAVYYCARGNSYFYALDYWGQGTSVTVSS
VL: EIVLTQSPATLSLSPGERATLSCRASESVDSYGKSFMHWYQQKPGQAPRLLIYRASNLESGIPARFSGSGSGTDFTLTISSLEPEDFAVYYCQQSNEDPWTFGGGTKLEIK
modifications: auristatin-0101 payload, vc linker
Number of AEs (TRAEs) [1, 4]: 1 n (%) | Pts discontinued due to AEs (TRAEs) [1, 4]: 0 n (%) | Pts with AEs (TRAEs) [1, 4]: 1 (50.0) n (%) | Pts with G3/G4 AEs (TRAEs) [1, 4]: 1 (50.0) n (%) | Pts with SAEs (TRAEs) [1, 4]: 0 n (%) | Pts with dose reduction and temporary discontinuation due to AEs (TRAEs) [1, 4]: 0 n (%) | Pts with dose reduction due to AEs (TRAEs) [1, 4]: 0 n (%) | Pts with temporary discontinuation due to AEs (TRAEs) [1, 4]: 0 n (%) | Number of AEs (TRAEs) [1, 5]: 1 n (%) | Pts discontinued due to AEs (TRAEs) [1, 5]: 0 n (%) | Pts with AEs (TRAEs) [1, 5]: 1 (50.0) n (%) | Pts with G3/G4 AEs (TRAEs) [1, 5]: 0 n (%) | Pts with SAEs (TRAEs) [1, 5]: 0 n (%) | Pts with dose reduction and temporary discontinuation due to AEs (TRAEs) [1, 5]: 0 n (%) | Pts with dose reduction due to AEs (TRAEs) [1, 5]: 0 n (%) | Pts with temporary discontinuation due to AEs (TRAEs) [1, 5]: 0 n (%) | Number of AEs (TRAEs) [1, 6]: 6 n (%) | Pts discontinued due to AEs (TRAEs) [1, 6]: 0 n (%) | Pts with AEs (TRAEs) [1, 6]: 1 (50.0) n (%) | Pts with G3/G4 AEs (TRAEs) [1, 6]: 0 n (%) | Pts with SAEs (TRAEs) [1, 6]: 0 n (%) | Pts with dose reduction and temporary discontinuation due to AEs (TRAEs) [1, 6]: 0 n (%) | Pts with dose reduction due to AEs (TRAEs) [1, 6]: 0 n (%) | Pts with temporary discontinuation due to AEs (TRAEs) [1, 6]: 0 n (%) | Number of AEs (TRAEs) [1, 7]: 28 n (%) | Pts discontinued due to AEs (TRAEs) [1, 7]: 1 (25.0) n (%) | Pts with AEs (TRAEs) [1, 7]: 4 (100.0) n (%) | Pts with G3/G4 AEs (TRAEs) [1, 7]: 0 n (%) | Pts with SAEs (TRAEs) [1, 7]: 1 (25.0) n (%) | Pts with dose reduction and temporary discontinuation due to AEs (TRAEs) [1, 7]: 0 n (%) | Pts with dose reduction due to AEs (TRAEs) [1, 7]: 0 n (%) | Pts with temporary discontinuation due to AEs (TRAEs) [1, 7]: 0 n (%) | Number of AEs (TRAEs) [1, 8]: 475 n (%) | Pts discontinued due to AEs (TRAEs) [1, 8]: 2 (2.1) n (%) | Pts with AEs (TRAEs) [1, 8]: 84 (87.5) n (%) | Pts with G3/G4 AEs (TRAEs) [1, 8]: 40 (41.7) n (%) | Pts with SAEs (TRAEs) [1, 8]: 9 (9.4) n (%) | Pts with dose reduction and temporary discontinuation due to AEs (TRAEs) [1, 8]: 3 (3.1) n (%) | Pts with dose reduction due to AEs (TRAEs) [1, 8]: 7 (7.3) n (%) | Pts with temporary discontinuation due to AEs (TRAEs) [1, 8]: 16 (16.7) n (%) | Number of AEs (TRAEs) [1, 9]: 27 n (%) | Pts discontinued due to AEs (TRAEs) [1, 9]: 0 n (%) | Pts with AEs (TRAEs) [1, 9]: 5 (83.3) n (%) | Pts with G3/G4 AEs (TRAEs) [1, 9]: 3 (50.0) n (%) | Pts with SAEs (TRAEs) [1, 9]: 0 n (%) | Pts with dose reduction and temporary discontinuation due to AEs (TRAEs) [1, 9]: 1 (16.7) n (%) | Pts with dose reduction due to AEs (TRAEs) [1, 9]: 0 n (%) | Pts with temporary discontinuation due to AEs (TRAEs) [1, 9]: 0 n (%) | patients reporting headache after infusion on cycle 1, day 1 or 2 ([1]; all patients, every 3 weeks and every 2 weeks cohorts): 29 patients | grade 1–2 peripheral sensory neuropathy ([1]; every 2 weeks, N = 25): 20% | grade 3 peripheral sensory neuropathy ([1]; every 2 weeks, N = 25): 8% | patients discontinued because of a TRAE ([1]; every 2 weeks, N = 25): 4% | patients with dose reduction ([1]; every 2 weeks, N = 25): 16% | patients with grade ≥ 3 all-cause AEs ([1]; every 2 weeks, N = 25): 72% | temporary discontinuations due to TRAEs ([1]; every 2 weeks, N = 25): 44% | treatment-related grade 3–4 neutropenia ([1]; every 2 weeks, N = 25): 24% | patients died on study ([1]; every 2 weeks, N = 25, disease progression): 16% | deaths because of a treatment-related AE ([1]; every 3 weeks and every 2 weeks): None of the patients died because of a treatment-related AE | treatment-emergent, all-cause AEs ([1]; every 3 weeks or every 2 weeks): all patients | treatment-related grade 5 AEs ([1]; every 3 weeks regimen): ^aNo treatment-related grade 5 AEs were observed with the every 3 weeks regimen. | febrile neutropenia ([1]; every 3 weeks, N = 112): 2.7% | grade ≥ 3 treatment-related neutropenia ([1]; every 3 weeks, N = 112): 25% | patients discontinued because of a TRAE ([1]; every 3 weeks, N = 112): 2.7% | patients with dose reduction ([1]; every 3 weeks, N = 112): 6.3% | patients with grade ≥ 3 all-cause AEs ([1]; every 3 weeks, N = 112): 79.4% | temporary discontinuations due to TRAEs ([1]; every 3 weeks, N = 112): 14.3% | treatment-related peripheral sensory neuropathy (all grade 1 or 2) ([1]; every 3 weeks, N = 112): 12.5% | patients died on study ([1]; every 3 weeks, N = 112, mostly disease progression): 15.2% | TRAE Alopecia, Grade 1 [1, 10]: 13 (11.6) n (%) | TRAE Alopecia, Grade 2 [1, 10]: 33 (29.5) n (%) | TRAE Alopecia, Grade 3 [1, 10]: 0 n (%) | TRAE Alopecia, Grade 4 [1, 10]: 0 n (%) | TRAE Alopecia, Total [1, 10]: 46 (41.1) n (%) | TRAE Arthralgia, Grade 1 [1, 10]: 16 (14.3) n (%) | TRAE Arthralgia, Grade 2 [1, 10]: 2 (1.8) n (%) | TRAE Arthralgia, Grade 3 [1, 10]: 1 (0.9) n (%) | TRAE Arthralgia, Grade 4 [1, 10]: 0 n (%) | TRAE Arthralgia, Total [1, 10]: 19 (17.0) n (%) | TRAE Decreased appetite, Grade 1 [1, 10]: 11 (9.8) n (%) | TRAE Decreased appetite, Grade 2 [1, 10]: 7 (6.3) n (%) | TRAE Decreased appetite, Grade 3 [1, 10]: 0 n (%) | TRAE Decreased appetite, Grade 4 [1, 10]: 0 n (%) | TRAE Decreased appetite, Total [1, 10]: 18 (16.1) n (%) | TRAE Diarrhea, Grade 1 [1, 10]: 8 (7.1) n (%) | TRAE Diarrhea, Grade 2 [1, 10]: 8 (7.1) n (%) | TRAE Diarrhea, Grade 3 [1, 10]: 1 (0.9) n (%) | TRAE Diarrhea, Grade 4 [1, 10]: 0 n (%) | TRAE Diarrhea, Total [1, 10]: 17 (15.2) n (%) | TRAE Fatigue, Grade 1 [1, 10]: 19 (17.0) n (%) | TRAE Fatigue, Grade 2 [1, 10]: 19 (17.0) n (%) | TRAE Fatigue, Grade 3 [1, 10]: 3 (2.7) n (%) | TRAE Fatigue, Grade 4 [1, 10]: 0 n (%) | TRAE Fatigue, Total [1, 10]: 41 (36.6) n (%) | TRAE Headache, Grade 1 [1, 10]: 13 (11.6) n (%) | TRAE Headache, Grade 2 [1, 10]: 19 (17.0) n (%) | TRAE Headache, Grade 3 [1, 10]: 5 (4.5) n (%) | TRAE Headache, Grade 4 [1, 10]: 0 n (%) | TRAE Headache, Total [1, 10]: 37 (33.0) n (%) | TRAE Myalgia, Grade 1 [1, 10]: 11 (9.8) n (%) | TRAE Myalgia, Grade 2 [1, 10]: 3 (2.7) n (%) | TRAE Myalgia, Grade 3 [1, 10]: 1 (0.9) n (%) | TRAE Myalgia, Grade 4 [1, 10]: 0 n (%) | TRAE Myalgia, Total [1, 10]: 15 (13.4) n (%) | TRAE Nausea, Grade 1 [1, 10]: 28 (25.0) n (%) | TRAE Nausea, Grade 2 [1, 10]: 21 (18.8) n (%) | TRAE Nausea, Grade 3 [1, 10]: 1 (0.9) n (%) | TRAE Nausea, Grade 4 [1, 10]: 0 n (%) | TRAE Nausea, Total [1, 10]: 50 (44.6) n (%) | TRAE Neutropenia, Grade 1 [1, 10]: 0 n (%) | TRAE Neutropenia, Grade 2 [1, 10]: 4 (3.6) n (%) | TRAE Neutropenia, Grade 3 [1, 10]: 17 (15.2) n (%) | TRAE Neutropenia, Grade 4 [1, 10]: 11 (9.8) n (%) | TRAE Neutropenia, Total [1, 10]: 32 (28.6) n (%) | TRAE Peripheral sensory neuropathy, Grade 1 [1, 10]: 7 (6.3) n (%) | TRAE Peripheral sensory neuropathy, Grade 2 [1, 10]: 7 (6.3) n (%) | TRAE Peripheral sensory neuropathy, Grade 3 [1, 10]: 0 n (%) | TRAE Peripheral sensory neuropathy, Grade 4 [1, 10]: 0 n (%) | TRAE Peripheral sensory neuropathy, Total [1, 10]: 14 (12.5) n (%) | TRAE Vomiting, Grade 1 [1, 10]: 10 (8.9) n (%) | TRAE Vomiting, Grade 2 [1, 10]: 14 (12.5) n (%) | TRAE Vomiting, Grade 3 [1, 10]: 4 (3.6) n (%) | TRAE Vomiting, Grade 4 [1, 10]: 0 n (%) | TRAE Vomiting, Total [1, 10]: 28 (25.0) n (%) | DLT observed ([2]; 2.8 mg/kg every 2 weeks, n = 10): grade 3 neutropenic infection in 1 patient | DLT observed ([2]; 3.2 mg/kg every 2 weeks, n = 12): grade 3 abdominal pain in 2 patients | DLTs reported ([2]; 3.7 mg/kg every 3 weeks (highest dose), n = 6, two DLTs): grade 3 headache and fatigue; also recorded: grade 3 headache and grade 3 fatigue | DLT rate ([2]; 3.7 mg/kg every 3 weeks, n = 6): 33% | MTD ([2]; every 2 weeks regimen, dose levels 2.1-3.2 mg/kg): not reached | MTD (estimated as protocol specified) ([2]; every 3 weeks): 2.8 mg/kg | RP2D (recommended phase II dose) ([2]; every 3 weeks): 2.8 mg/kg | AUC ratio between ADC and total antibody ([3]; 2.8 mg/kg every 3 weeks): approximately 0.9 | systemic exposure (AUCtau, Cmax) versus dose [3]: generally increased in a dose-related manner | systemic exposure (AUCtau, Cmax) versus dose ([3]; listed as ADC): generally increased in a dose-proportional manner | Cmax ([3]; 2.8 mg/kg Q2W IV): 99.7 µg/mL | Cmax ([3]; 2.8 mg/kg Q3W IV): 79.8 µg/mL | impact of fluconazole co-administration on overall exposure (CYP3A4): did not have a notable impact
